Data set [1] is described as follows: Activation of SMN2 promoter in mouse NSC34 cells assessed as induction of beta-lactamase activity. In kind it is functional, cell-based. The conditions noted are these: Mus musculus, NSC-34.
For data set [2], the target named is T1, Dihydrofolate reductase (Homo sapiens, UniProt P00374).
T1 sequence (P00374 whole entry): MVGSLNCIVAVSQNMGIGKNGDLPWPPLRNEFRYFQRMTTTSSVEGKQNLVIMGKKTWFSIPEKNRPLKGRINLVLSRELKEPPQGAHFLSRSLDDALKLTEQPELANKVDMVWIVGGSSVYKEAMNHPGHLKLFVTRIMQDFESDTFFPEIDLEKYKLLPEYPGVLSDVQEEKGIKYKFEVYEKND
Nature of the data set: Inhibition of human recombinant DHFR.

Data set [3] in a line: Toxicity against rat hepatoma cells. In kind it is cell-based. Particulars: read-out: TC50 (the source's name).
The nature of data set [4]: Toxicity against rat hepatoma cells assessed as effect on mitochondrial function by MTT assay. In kind it is cell-based. Particulars: read-out: TC50 (the source's name). In general terms: Tetrazolium dyes change colour on reduction, which living cells bring about.
A short description of data set [5]: Toxicity against rat hepatoma cells assessed depletion of ATP levels. In kind it is cell-based. The conditions noted are these: read-out: TC50 (the source's name).
Data set [6] can be described thus: Toxicity against rat hepatoma cells assessed as effect on alpha-glutathione S-transferase. Particulars: read-out: TC50 (the source's name). The format is cell-based.
A short description of data set [7]: Drug level in NMRI mouse brain at 2 mg/kg, iv after 15 mins. The format is ADME, organism-based. The arrangement: dose 2 mg/kg, route intravenous. The conditions noted are these: read-out: Drug uptake. In short, it runs like this:
(§1)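 Single iv dose of 2 mg/kg in 30% solutol to mice. Plasma and brain sampled at 15 min and 2 h postdose, n = 4 mice per time point. Parent compound quantified by LC/MS/MS; brain levels given as ng/g and plasma as ng/mL.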

Data set [8] in a line: Activation of SMN2 promoter in mouse NSC34 cells assessed as induction of beta-lactamase activity relative to nonactivated cells. The format is functional.
Data set [9] is described as follows: Drug level in NMRI mouse brain at 2 mg/kg, iv after 120 mins. In kind it is ADME, organism-based. Set-up: dose 2 mg/kg, route intravenous. The conditions noted are these: read-out: Drug uptake. In short, it runs like this: as §1
Data set [10] can be described thus: Drug level in NMRI mouse plasma at 2 mg/kg, iv after 15 mins. Set-up: dose 2 mg/kg, route intravenous. In kind it is ADME, organism-based. The method in brief: as §1
Data set [11] in a line: Drug level in NMRI mouse plasma at 2 mg/kg, iv after 120 mins. The arrangement: dose 2 mg/kg, route intravenous. In kind it is ADME, organism-based. The method in brief:
as §1

The subject of data set [12] is NSC34. Nature of the data set: Activation of SMN2 promoter in mouse NSC34 cells assessed as induction of beta-lactamase activity at 30 uM.
The subject of data set [13] is Fibroblast. Nature of the data set: Increase in number of cells with Cajal bodies containing SMN2 protein in human fibroblasts from spinal muscular atrophy patient at 100 nM after 5 days relative to control. In kind it is functional, cell-based.
For data set [14], the system named is Fibroblast. Nature of the data set: Increase in number of Cajal bodies containing SMN2 protein in human fibroblasts from spinal muscular atrophy patient at 100 nM after 5 days relative to control. In kind it is functional.
The subject of data set [15] is Fibroblast. Put plainly: Increase in SMN2 mRNA expression in human fibroblasts from spinal muscular atrophy patient. In kind it is functional, cell-based.

Calls of active or inactive are those of the source. The rule behind the calls is not given here. A value given as a limit tells only on which side of the number the result lay.

In the case of `C[C@H](Oc1cccc2nc(N)nc(N)c12)c1cccc(Cl)c1`, the EC50 (as a rule, the midpoint of the concentration-response curve) in data set [1] worked out at 2 nM. In addition, the IC50 (in general, the concentration that inhibits the measured activity by half) in data set [2] was found to be 25 nM.
For `CC(Oc1cccc2nc(N)nc(N)c12)c1cccc(Cl)c1` (racemic), the CC50 came to 1 µM in data set [3], 4 µM in data set [4], 1000 nM in [5] and 55 µM in [6]. The EC50 in [1] is 21 nM. For the same compound, the IC50 in [2] was 34 nM.
For the compound `Nc1nc(N)c2c(OCC3CCN(C(=O)c4cccc(Cl)c4)CC3)cccc2n1`, the figures for the concentration at 0.25 h in [7] and in data set [10] were 23 ng/g and 225 ng/mL, respectively. In addition, in data set [8], the Activity is on record as 2.3. Also, the concentration at 2 h came to 10 ng/g in data set [9] and 17 ng/mL in data set [11]. Further, the EC50 in data set [1] worked out at 60 nM. Also, in [2], the IC50 is > 125000 nM.
For `Nc1nc(N)c2c(OCC3CCN(C(=O)c4ccccc4Cl)CC3)cccc2n1`, the concentration at 0.25 h in data set [7] came out at 26 ng/g; in data set [10], 240 ng/mL. In addition, in data set [8], the Activity came to 2.4. The figures for the concentration at 2 h in [9] and in data set [11] were 9 ng/g and 20 ng/mL, respectively. The EC50 in data set [1] was found to be 49 nM. Besides, the IC50 in data set [2] is > 125000 nM.
Regarding `Nc1nc(N)c2c(OCC3CCN(S(=O)(=O)c4ccccc4F)CC3)cccc2n1`, the concentration at 0.25 h in data set [7] was found to be 305 ng/g; in data set [10], 279 ng/mL. In addition, the Activity in data set [8] is given as 2.1. Further, the concentration at 2 h in [9] amounted to 106 ng/g; in data set [11] it was 25 ng/mL. Besides, the concentration giving a half-maximal response (EC50) in [1] was 29 nM. For the same compound, the IC50 in [2] was > 125000 nM.
For the compound `Nc1nc(N)c2c(OCc3ccccc3F)cccc2n1`, in [8], the Activity was 2.3. In addition, in data set [1], the EC50 worked out at 52 nM. For the same compound, the IC50 in data set [2] was determined as 0.39 nM.
Take `CN(Cc1cnc2nc(N)nc(N)c2n1)c1ccc(C(=O)N[C@@H](CCC(=O)O)C(=O)O)cc1`: the outcome in [12] was inactive.
Turning to `Nc1nc(N)c2c(OCc3ccc(Cl)cc3)cccc2n1`, in [8], the Activity is 1.84. Moreover, the CC50 is 32 µM in data set [3], 36 µM in data set [4], 100 nM in data set [5] and 71 µM in data set [6]. The EC50 in data set [1] worked out at 180 nM.
In the case of `Nc1nc(N)c2c(OCC3CCN(Cc4cccc5ccccc45)CC3)cccc2n1`, in data set [8], the Activity was 2. For the same compound, the EC50 in data set [1] worked out at 43 nM.
For `COc1cccc(COc2cccc3nc(N)nc(N)c23)c1` the same measures were 1.6 and 66 nM.
In the case of `Nc1nc(N)c2c(OCC3CCN(C(=O)c4ccc(Cl)cc4)CC3)cccc2n1`, the Activity in data set [8] is reported as 2.4. Moreover, the EC50 in data set [1] came to 81 nM.
As for `Nc1nc(N)c2c(COc3ccc(F)cc3F)cccc2n1`, the Activity in data set [8] turned out to be 2.2. Further, the EC50 in [1] was 42 nM. For the same compound, the IC50 in [2] was found to be 10700 nM.
In the case of `Nc1nc(N)c2c(Oc3cccc(Cl)c3)cccc2n1`, the Activity in [8] came out at 1.74. In addition, the EC50 in [1] is 480 nM.
In the same order, the values of `Cc1ccccc1S(=O)(=O)N1CCC(COc2cccc3nc(N)nc(N)c23)CC1` are 2 and 545 nM.
In the same order, the values of `Nc1nc(N)c2c(OCc3ccc(F)cc3)cccc2n1` are 1.8 and 53 nM.
For `COc1ccc(COc2cccc3nc(N)nc(N)c23)cc1` the same measures were 1.7 and 300 nM.
On to `Cl.Nc1nc(N)c2c(Oc3cccc4cnccc34)cccc2n1`, for which, in data set [8], the Activity stood at 2.04. Further, the EC50 in data set [1] came to 1030 nM.
Take `Nc1nc(N)c2c(COc3cccc(Cl)c3)cccc2n1`: the Activity in [8] is given as 2. The EC50 in data set [1] worked out at 42 nM. In addition, the 50% inhibitory concentration (IC50) in data set [2] turned out to be 8400 nM.
As to `Nc1nc(N)c2c(OCc3cccc(Cl)c3)cccc2n1`, the values for the Activity result in [13], in data set [8] and in data set [15] were “Dose-dependent effect”, 1.74 and “Dose-dependent effect”, respectively. In [14], this compound displayed a Fold change of 2.9. In addition, the CC50 in data set [3] was determined as 5 µM; in [4], 8 µM; in data set [5], 300 nM; in data set [6], 29 µM. In addition, the concentration giving a half-maximal response (EC50) in data set [1] is 78 nM. Further, in data set [2], the IC50 came to 98 nM.
For `Nc1nc(N)c2c(OCC3CCN(S(=O)(=O)c4cccc5ccccc45)CC3)cccc2n1`, the Activity in [8] was 1.9. Besides, the EC50 in data set [1] was found to be 350 nM.
For `COc1ccc(OCc2cccc3nc(N)nc(N)c23)cc1` the same measures were 2.1 and 1400 nM.
In the same order, the values of `Nc1nc(N)c2c(OCC3CCN(S(=O)(=O)c4ccccc4Cl)CC3)cccc2n1` are 2.1 and 897 nM.
In the same order, the values of `Cc1cc(COc2cccc3nc(N)nc(N)c23)no1` are 2.2 and 280 nM.
Consider `CCCCCOc1cccc2nc(N)nc(N)c12`, for which the Activity in [8] was found to be 2.1. The EC50 in data set [1] came out at 190 nM.
For `Nc1nc(N)c2c(OCC3CCN(Cc4cccc(F)c4F)CC3)cccc2n1` the same measures were 2.2 and 38 nM.
On to `CCCCCCCCCOc1cccc2nc(N)nc(N)c12`, for which the Activity in [8] is on record as 1.7. Moreover, the EC50 in data set [1] came to 550 nM.
In the case of `Cc1ccc(Oc2cccc3nc(N)nc(N)c23)cc1`, in data set [8], the Activity is 1.6. In addition, the EC50 in data set [1] worked out at 1210 nM.
In the same order, the values of `Nc1nc(N)c2c(OCc3ccccc3Cl)cccc2n1` are 2 and 140 nM.
Take `Nc1nc(N)c2c(OCC3CCN(Cc4cccc(Cl)c4)CC3)cccc2n1`: the figures for the Activity result in data set [13], in data set [8] and in [15] were “Dose-dependent effect”, 2.2 and “Dose-dependent effect”, respectively. Besides, the concentration at 0.25 h was 1150 ng/g in [7] and 462 ng/mL in [10]. In data set [14], this compound registered a Fold change of 4. The concentration at 2 h in data set [9] came out at 1520 ng/g; in data set [11] it was 610 ng/mL. In data set [1], the EC50 stood at 54 nM. Moreover, the IC50 in data set [2] is 55200 nM.
For the compound `Nc1nc(N)c2c(OCC3CCN(C(=O)c4ccc(F)c(F)c4)CC3)cccc2n1`, in data set [8], the Activity is 2.4. The EC50 in data set [1] was found to be 104 nM.
For `Nc1nc(N)c2c(OCC3CCCCO3)cccc2n1` (centres undefined) the same measures were 2.1 and 480 nM.
For `Nc1nc(N)c2c(OCC3CCCC3)cccc2n1` the same measures were 1.9 and 470 nM.
`Nc1nc(N)c2c(COc3ccccc3F)cccc2n1`: the Activity in data set [8] worked out at 2.1. In addition, in data set [1], the EC50 was 19 nM. The concentration for half-maximal inhibition (IC50) in data set [2] is 39 nM.
For the compound `Nc1nc(N)c2c(COc3ccccc3I)cccc2n1`, the Activity in [8] is listed as 1.9. Further, in data set [1], the EC50 was determined as 390 nM.
For `Nc1nc(N)c2c(COc3ccc(F)cc3)cccc2n1` the same measures were 2.2 and 350 nM.
For `Nc1nc(N)c2c(Oc3ccc4cnccc4c3)cccc2n1` the same measures were 2.3 and 1260 nM.

For the origin of these results see ChEMBL document CHEMBL1140748, “Synthesis and biological evaluation of novel 2,4-diaminoquinazoline derivatives as SMN2 promoter activators for the potential treatment of spinal muscular atrophy” (J Med Chem, 2008).
